According to ChEMBL document CHEMBL3112564, “Identification of clinically viable quinolinol inhibitors of botulinum neurotoxin A light chain” (J Med Chem, 2014):
Values after ≈ are worked out from the molar mass of the structure shown.

What was measured:
[1] = biological target: Botulinum neurotoxin type A (Clostridium botulinum, UniProt P0DPI0)
Liver microsome [2] = assay: Half life in human liver microsomes at 1 uM by reversed phase LC/MS analysis; format: ADME
Summary of the method: (§1)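 Liver microsomes were from humans (pooled from 10 male donors) or male Sprague–Dawley rats aged 8–10 weeks. Incubations used 0.125 mg/mL total protein and 1.0 μM drug at 37 °C, sampled at 0, 5, 15, 30 and 60 min. Parent-to-product transitions were read by reversed-phase LC with triple quadrupole MS, and % remaining was taken relative to time zero. t1/2 = −ln(2)/k, with k from log–linear regression.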

Liver microsome [3] = assay: Drug metabolism in human liver microsomes assessed as metabolic rate at 1 uM by reversed phase LC/MS analysis; format: ADME
Summary of the method: as §1

Plasma [4] = assay: Half life in human plasma at 1 uM by LC-MS/MS analysis; format: ADME, cell-free
Summary of the method: (§2)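 Compound at 1.0 μM was incubated in plasma at 37 °C and sampled at 0, 1, 3, 5 and 24 h. Proteins were precipitated with cold acetonitrile containing internal standard, and samples were analysed by LC–MS/MS for percent remaining. Half-life came from regression analysis.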

[5] = Aqueous solubility of the compound at pH 6.8 after 24 hrs by shake flask method; format: physicochemical; details: buffer, pH 6.8, 24 h
Summary of the method: (§3)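 Miniaturized shake-flask method: analyte at 1.0 mM in aqueous solution at pH 1.0 or 6.8, shaken gently (600 rpm) in a syringeless filter at room temperature for 24 h. Filtrate was collected after a further 30 min, diluted in 50:50 MeCN/water with 0.1% formic acid, and analysed by LC–MS/MS. Calibration range was 0.05–12.5 μM at pH 6.8 and 5.0–25000 μM at pH 1.0.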

Plasma [6] = assay: Half life in Sprague-Dawley rat plasma at 1 uM by LC-MS/MS analysis; format: ADME, cell-free
Summary of the method: as §2

Liver microsome [7] = assay: Half life in Sprague-Dawley rat liver microsomes at 1 uM by reversed phase LC/MS analysis; format: ADME
Summary of the method: as §1

Liver microsome [8] = assay: Drug metabolism in Sprague-Dawley rat liver microsomes assessed as metabolic rate at 1 uM by reversed phase LC/MS analysis; format: ADME
Summary of the method: as §1

Plasma [9] = assay: Metabolic stability in Sprague-Dawley rat plasma assessed as compound remaining at 1 uM measured at 3 hrs by LC-MS/MS analysis; format: ADME, cell-free
Summary of the method: as §2

[10] = Aqueous solubility of the compound at pH 1 after 24 hrs by shake flask method; format: physicochemical
Summary of the method: as §3

Plasma [11] = assay: Metabolic stability in human plasma assessed as compound remaining at 1 uM measured at 3 hrs by LC-MS/MS analysis; format: ADME, cell-free
Summary of the method: as §2

Homo sapiens = organism: Homo sapiens; assay: Half life in human; format: ADME, organism-based; details: in vivo
Serum = assay: Drug uptake in serum of alzheimer patient at 250 to 750 mg, po; format: ADME, cell-free; details: human, read-out: Drug uptake

Sequence of Botulinum neurotoxin type A (P0DPI0 2-448 limits assumed): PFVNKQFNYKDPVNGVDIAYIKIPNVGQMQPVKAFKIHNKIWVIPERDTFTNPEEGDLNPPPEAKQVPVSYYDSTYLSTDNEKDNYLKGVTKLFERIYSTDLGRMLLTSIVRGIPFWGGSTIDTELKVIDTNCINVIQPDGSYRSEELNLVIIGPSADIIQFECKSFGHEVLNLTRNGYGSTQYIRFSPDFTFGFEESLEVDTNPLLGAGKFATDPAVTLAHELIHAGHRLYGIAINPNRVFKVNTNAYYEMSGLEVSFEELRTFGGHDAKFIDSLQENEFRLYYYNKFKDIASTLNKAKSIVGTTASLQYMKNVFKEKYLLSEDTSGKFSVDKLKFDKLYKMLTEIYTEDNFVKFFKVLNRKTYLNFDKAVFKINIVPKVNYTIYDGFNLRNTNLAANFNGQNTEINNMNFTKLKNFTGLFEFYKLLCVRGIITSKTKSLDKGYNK

Cc1cccc(NC(c2ccc(C)s2)c2ccc3ccc(C)nc3c2O)n1 (stereo unspecified)
IC50 [1]: > 100 µM

Cc1ccc(C(Nc2ccccn2)c2ccc3cccnc3c2O)cc1 (stereo unspecified)
IC50 [1]: 2.5 µM

CCCC(=O)NC(c1ccccc1Cl)c1ccc2cccnc2c1O (stereo unspecified)
IC50 [1]: > 100 µM

COc1cccc(C(NC(C)=O)c2ccc3cccnc3c2O)c1 (stereo unspecified)
IC50 [1]: > 100 µM

Oc1c(C(Nc2ccccn2)c2ccccc2)ccc2cccnc12 (stereo unspecified)
IC50 [1]: 2.2 µM
t1/2 (Liver microsome [2]): 0.493 h
Drug metabolism (Liver microsome [3]): 0.186 µM/min/mg
t1/2 (Plasma [4]): 11.4 h
solubility [5]: 0.078 µM (≈ 0.0255 µg/mL)
t1/2 (Plasma [6]): 13.5 h
t1/2 (Liver microsome [7]): 0.143 h
Drug metabolism (Liver microsome [8]): 0.637 µM/min/mg
Stability (Plasma [9]): 67.3%
solubility thermodynamic at 24 h [10]: 1170 µM (≈ 384 µg/mL)

CC(C)Oc1c(C(Nc2ccccn2)c2ccccc2)ccc2cccnc12 (stereo unspecified)
IC50 [1]: > 100 µM

CC(C)C(=O)NC(c1ccccc1Cl)c1ccc2cccnc2c1O (stereo unspecified)
IC50 [1]: > 100 µM

O=C(NC(c1ccccc1Cl)c1ccc2cccnc2c1O)c1ccccc1 (stereo unspecified)
IC50 [1]: 0.8 µM

Cc1ccccc1C(Nc1ccccn1)c1ccc2cccnc2c1O (stereo unspecified)
IC50 [1]: 3.6 µM

Cc1ccc2ccc(C(Nc3ccccn3)c3ccccc3C)c(O)c2n1 (stereo unspecified)
IC50 [1]: 1.6 µM

Cc1cccc(NC(c2ccccc2[N+](=O)[O-])c2ccc3ccc(C)nc3c2O)n1 (stereo unspecified)
IC50 [1]: 10.7 µM

Cc1ccnc(NC(c2ccccc2[N+](=O)[O-])c2ccc3ccc(C)nc3c2O)c1 (stereo unspecified)
IC50 [1]: 0.9 µM

Cc1ccnc(NC(c2ccccn2)c2ccc3cccnc3c2O)c1 (stereo unspecified)
IC50 [1]: 13.4 µM

Cc1ccnc(NC(c2ccccn2)c2ccc3ccc(C)nc3c2O)c1 (stereo unspecified)
IC50 [1]: 2.1 µM

Cc1ccnc(NC(c2cccc([N+](=O)[O-])c2)c2ccc3cccnc3c2O)c1 (stereo unspecified)
IC50 [1]: 4.6 µM

Cc1ccnc(NC(c2cccc([N+](=O)[O-])c2)c2ccc3ccc(C)nc3c2O)c1 (stereo unspecified)
IC50 [1]: 1.1 µM

Cc1ccc2ccc(C(Nc3ccccn3)c3cccc(OCc4ccccc4)c3)c(O)c2n1 (stereo unspecified)
IC50 [1]: 1.4 µM

Cc1cccc(NC(c2cccc(OCc3ccccc3)c2)c2ccc3ccc(C)nc3c2O)n1 (stereo unspecified)
IC50 [1]: 3.5 µM

COc1cccc(C(Nc2cc(C)ccn2)c2ccc3ccc(C)nc3c2O)c1 (stereo unspecified)
IC50 [1]: 2 µM

Cc1ccnc(NC(c2ccc(Cl)c(Cl)c2)c2ccc3cccnc3c2O)c1 (stereo unspecified)
IC50 [1]: 1.5 µM

Cc1ccnc(NC(c2ccc(Cl)c(Cl)c2)c2ccc3ccc(C)nc3c2O)c1 (stereo unspecified)
IC50 [1]: 1.2 µM

COc1ccc(C(Nc2ccccn2)c2ccc3cccnc3c2O)cc1OC (stereo unspecified)
IC50 [1]: 6.2 µM

COc1ccc(C(Nc2ccccn2)c2ccc3ccc(C)nc3c2O)cc1OC (stereo unspecified)
IC50 [1]: 3 µM

Oc1c(C(Nc2ccccn2)c2ccc(F)cc2)ccc2cccnc12 (stereo unspecified)
IC50 [1]: 7.1 µM

Cc1ccc2ccc(C(Nc3ccccn3)c3ccc(F)cc3)c(O)c2n1 (stereo unspecified)
IC50 [1]: 2.8 µM

Cc1ccc(C(Nc2ccccn2)c2ccc3ccc(C)nc3c2O)cc1 (stereo unspecified)
IC50 [1]: 2.1 µM

CC(=O)NC(c1ccc(C)cc1)c1ccc2cccnc2c1O (stereo unspecified)
IC50 [1]: > 100 µM

CC(=O)NC(c1ccc(N(C)C)cc1)c1ccc2cccnc2c1O (stereo unspecified)
IC50 [1]: > 100 µM

CN(C)c1ccc(C(NC(=O)Cc2ccccc2)c2ccc3cccnc3c2O)cc1 (stereo unspecified)
IC50 [1]: 7.1 µM

Cc1ccnc(NC(c2ccc(N(C)C)cc2)c2ccc3cccnc3c2O)c1 (stereo unspecified)
IC50 [1]: 3.5 µM

Cc1ccnc(NC(c2ccc(N(C)C)cc2)c2ccc3ccc(C)nc3c2O)c1 (stereo unspecified)
IC50 [1]: 2.5 µM

Cc1cccc(NC(c2ccc(N(C)C)cc2)c2ccc3ccc(C)nc3c2O)n1 (stereo unspecified)
IC50 [1]: 4.5 µM

Cc1ccnc(NC(c2ccc([N+](=O)[O-])cc2)c2ccc3ccc(C)nc3c2O)c1 (stereo unspecified)
IC50 [1]: 1 µM
t1/2 (Liver microsome [2]): 1.93 h
Drug metabolism (Liver microsome [3]): 0.047 µM/min/mg
t1/2 (Plasma [4]): 42 h
t1/2 (Plasma [6]): 109 h
t1/2 (Liver microsome [7]): 0.338 h
Drug metabolism (Liver microsome [8]): 0.271 µM/min/mg
Stability (Plasma [9]): 98.5%
Stability (Plasma [11]): 92.2%
solubility thermodynamic at 24 h [10]: 997 µM (≈ 399 µg/mL)

COc1ccc(C(Nc2ccccn2)c2ccc3cccnc3c2O)cc1 (stereo unspecified)
IC50 [1]: 5.6 µM
t1/2 (Liver microsome [2]): 0.378 h
Drug metabolism (Liver microsome [3]): 0.242 µM/min/mg
t1/2 (Plasma [4]): 6.1 h
t1/2 (Plasma [6]): 5 h
t1/2 (Liver microsome [7]): 0.188 h
Drug metabolism (Liver microsome [8]): 0.487 µM/min/mg
Stability (Plasma [9]): 42.2%
Stability (Plasma [11]): 53.4%
solubility thermodynamic at 24 h [10]: 102 µM (≈ 36.5 µg/mL)

COc1ccc(C(Nc2ccccn2)c2ccc3ccc(C)nc3c2O)cc1 (stereo unspecified)
IC50 [1]: 1.9 µM
t1/2 (Liver microsome [2]): 0.283 h
Drug metabolism (Liver microsome [3]): 0.324 µM/min/mg
t1/2 (Plasma [4]): 10.7 h
t1/2 (Plasma [6]): 5 h
t1/2 (Liver microsome [7]): 0.147 h
Drug metabolism (Liver microsome [8]): 0.627 µM/min/mg
Stability (Plasma [9]): 86.6%
Stability (Plasma [11]): 66.2%
solubility thermodynamic at 24 h [10]: 76.7 µM (≈ 28.5 µg/mL)

Cc1ccc2ccc(C(Nc3ccccn3)c3ccc(C)s3)c(O)c2n1 (stereo unspecified)
IC50 [1]: 2 µM

Oc1c(C(Nc2ccccc2Cl)c2ccccn2)ccc2cccnc12 (stereo unspecified)
IC50 [1]: 5.6 µM

Oc1c(C(Nc2ccccc2Cl)c2cccnc2)ccc2cccnc12 (stereo unspecified)
IC50 [1]: 1.9 µM

CCOC(=O)c1ccc(NC(c2ccccn2)c2ccc3cccnc3c2O)cc1 (stereo unspecified)
IC50 [1]: 5.1 µM

CCOC(=O)c1ccc(NC(c2cccnc2)c2ccc3cccnc3c2O)cc1 (stereo unspecified)
IC50 [1]: 2.9 µM

COC(=O)c1cccc(NC(c2ccccn2)c2ccc3cccnc3c2O)c1 (stereo unspecified)
IC50 [1]: 7.8 µM

COC(=O)c1cccc(NC(c2cccnc2)c2ccc3cccnc3c2O)c1 (stereo unspecified)
IC50 [1]: 4.2 µM

CCCOC(=O)c1ccc(NC(c2ccccn2)c2ccc3cccnc3c2O)cc1 (stereo unspecified)
IC50 [1]: 5.6 µM

CCCOC(=O)c1ccc(NC(c2cccnc2)c2ccc3cccnc3c2O)cc1 (stereo unspecified)
IC50 [1]: 3 µM

COc1ccc(C)cc1NC(c1ccccn1)c1ccc2cccnc2c1O (stereo unspecified)
IC50 [1]: 5.1 µM

COc1ccc(C)cc1NC(c1cccnc1)c1ccc2cccnc2c1O (stereo unspecified)
IC50 [1]: 4.4 µM

Cc1cc(Cl)ccc1NC(c1ccccn1)c1ccc2cccnc2c1O (stereo unspecified)
IC50 [1]: 5.2 µM

Cc1cc(Cl)ccc1NC(c1cccnc1)c1ccc2cccnc2c1O (stereo unspecified)
IC50 [1]: 2.3 µM

Cc1cccc(NC(c2ccccn2)c2ccc3cccnc3c2O)c1 (stereo unspecified)
IC50 [1]: 16.7 µM

Cc1cccc(NC(c2cccnc2)c2ccc3cccnc3c2O)c1 (stereo unspecified)
IC50 [1]: 6.7 µM

Oc1c(CNc2ccccn2)ccc2cccnc12
IC50 [1]: 26.7 µM
t1/2 (Liver microsome [2]): 0.452 h
Drug metabolism (Liver microsome [3]): 0.203 µM/min/mg
t1/2 (Plasma [4]): 14.2 h
t1/2 (Plasma [6]): 12.9 h
t1/2 (Liver microsome [7]): 0.613 h
Drug metabolism (Liver microsome [8]): 0.149 µM/min/mg
Stability (Plasma [9]): 76.3%
Stability (Plasma [11]): 96.1%
solubility thermodynamic at 24 h [10]: 1140 µM (≈ 287 µg/mL)

Cc1ccc2c(Cl)cc(I)c(O)c2n1
IC50 [1]: 14.1 µM

Cc1ccnc(NC(c2ccc([N+](=O)[O-])cc2)c2ccc3cccnc3c2O)c1 (stereo unspecified)
IC50 [1]: 4.3 µM
t1/2 (Liver microsome [2]): 0.425 h
Drug metabolism (Liver microsome [3]): 0.215 µM/min/mg
t1/2 (Plasma [4]): 24.4 h
t1/2 (Plasma [6]): 51.1 h
t1/2 (Liver microsome [7]): 0.703 h
Drug metabolism (Liver microsome [8]): 0.13 µM/min/mg
Stability (Plasma [9]): 100%
Stability (Plasma [11]): 90.9%
solubility thermodynamic at 24 h [10]: 1050 µM (≈ 405 µg/mL)

CCC(=O)NC(c1ccc(OC)c(OC)c1)c1ccc2cccnc2c1O (stereo unspecified)
IC50 [1]: > 100 µM

COc1cccc(C(Nc2cc(C)ccn2)c2ccc3cccnc3c2O)c1 (stereo unspecified)
IC50 [1]: 3.3 µM

CCC(=O)NC(c1ccc(N(C)C)cc1)c1ccc2cccnc2c1O (stereo unspecified)
IC50 [1]: > 100 µM

CCC(=O)NC(c1ccccc1Cl)c1ccc2cccnc2c1O (stereo unspecified)
IC50 [1]: > 100 µM

Cc1ccc2cccc(O)c2n1 [8-HYDROXY QUINALDINE]
IC50 [1]: > 30 µM

Oc1c(Cl)cc(Cl)c2cccnc12 [CHLOROXINE]
IC50 [1]: 11.5 µM
t1/2 (Liver microsome [2]): 0.815 h
Drug metabolism (Liver microsome [3]): 0.112 µM/min/mg
t1/2 (Plasma [4]): 18.6 h
solubility [5]: 0.532 µM (≈ 0.114 µg/mL)
t1/2 (Plasma [6]): 67.7 h
t1/2 (Liver microsome [7]): 0.917 h
Drug metabolism (Liver microsome [8]): 0.1 µM/min/mg
Stability (Plasma [9]): 100%
Stability (Plasma [11]): 100%
solubility thermodynamic at 24 h [10]: 326 µM (≈ 69.8 µg/mL)

Cc1ccc2c(Cl)cc(Cl)c(O)c2n1 [CHLORQUINALDOL]
IC50 [1]: 10.1 µM
t1/2 (Liver microsome [2]): 0.48 h
Drug metabolism (Liver microsome [3]): 0.19 µM/min/mg
t1/2 (Plasma [4]): 24.5 h
t1/2 (Plasma [6]): 115 h
t1/2 (Liver microsome [7]): 0.643 h
Drug metabolism (Liver microsome [8]): 0.142 µM/min/mg
Stability (Plasma [9]): 96.9%
Stability (Plasma [11]): 92.2%
solubility thermodynamic at 24 h [10]: 1100 µM (≈ 250 µg/mL)

Oc1c(I)cc(Cl)c2cccnc12 [CLIOQUINOL]
IC50 [1]: 20.3 µM
t1/2 (Liver microsome [2]): 1.06 h
Drug metabolism (Liver microsome [3]): 0.086 µM/min/mg
t1/2 (Plasma [4]): 42.4 h
t1/2 (Homo sapiens): 11 h
concentration (Serum): 13 µM
t1/2 (Plasma [6]): 136 h
t1/2 (Liver microsome [7]): 1.28 h
Drug metabolism (Liver microsome [8]): 0.071 µM/min/mg
Stability (Plasma [9]): 83.9%
Stability (Plasma [11]): 100%
solubility thermodynamic at 24 h [10]: 38.1 µM (≈ 11.6 µg/mL)

Oc1cccc2cccnc12 [OXYQUINOLINE]
IC50 [1]: > 30 µM
